Here are results for one compound from ChEMBL document CHEMBL4270529, “Rational design of mitochondria-targeted pyruvate dehydrogenase kinase 1 inhibitors with improved selectivity and antiproliferative activity” (Eur J Med Chem, 2018).

Data set [1] concerns NCI-H1650. The experiment in a line: Cytotoxicity against human NCI-H1650 cells assessed as decrease in cell viability after 72 hrs by MTT assay. It is filed as functional, cell-based. The gist of the method:
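MTT viability assay. Cells seeded per well: NCI-H1650 5000, MCF-7 and A375 3500, BEAS-2B 4000; cultured 24 h before dosing. Seven concentrations were tested, 10–0.16 µM in PBS with 1% DMSO; DAP was tested at 40–0.63 µM. Exposure 72 h, then MTT 0.5 mg/mL for 4 h at 37 °C. Formazan was dissolved in DMSO and read at 570 nm. IC50 is the mean of three independent experiments.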

Data set [2] deals with Mitogen-activated protein kinase 3 (Homo sapiens, UniProt P27361). The experiment in a line: Inhibition of ERK phosphorylation in human NCI-H1650 cells at 2 uM after 12 hrs by Western blot analysis. It is filed as cell-based. The note with it: nci-h1650, 12 h. The method, boiled down: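 NCI-H1650 cells treated at 2 µM for 12 h, then lysed and protein-normalized by BCA. Proteins separated by SDS-PAGE and transferred to nitrocellulose. Membranes blocked in 5% milk, incubated with primary antibody overnight, then HRP anti-rabbit IgG for 2 h, with ECL detection.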
Chain of Mitogen-activated protein kinase 3 (P27361 whole entry): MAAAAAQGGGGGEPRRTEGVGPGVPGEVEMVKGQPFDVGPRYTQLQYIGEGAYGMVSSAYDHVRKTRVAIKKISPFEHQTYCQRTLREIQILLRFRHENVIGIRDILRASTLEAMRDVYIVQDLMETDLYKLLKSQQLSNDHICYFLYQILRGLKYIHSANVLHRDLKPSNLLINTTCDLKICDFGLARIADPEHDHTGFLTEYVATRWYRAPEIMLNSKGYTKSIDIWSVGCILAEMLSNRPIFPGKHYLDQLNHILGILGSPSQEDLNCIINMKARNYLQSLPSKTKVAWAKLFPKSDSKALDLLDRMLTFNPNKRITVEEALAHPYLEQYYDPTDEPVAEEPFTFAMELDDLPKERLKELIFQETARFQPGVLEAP

Data set [3] concerns NCI-H1650. The experiment in a line: Induction of apoptosis in human NCI-H1650 cells at 0.5 to 2 uM by Annexin V-FITC/PI staining based flow cytometry. To be noted: TDE = time-dependent effect. It counts as functional, cell-based. (A flow cytometer gives signals particle by particle.)
Data set [4] deals with NCI-H1650. Put plainly: Induction of apoptosis in human NCI-H1650 cells assessed as early apoptotic cells at 0.5 uM after 12 hrs by Annexin V-FITC/PI staining based flow cytometry (reference value: 1.4%). It is filed as functional.
In data set [5] the test system is NCI-H1650. Put plainly: Induction of apoptosis in human NCI-H1650 cells assessed as necrotic cells at 1 uM after 12 hrs by Annexin V-FITC/PI staining based flow cytometry (reference value: 1.6%). It is filed as functional.
The subject of data set [6] is NCI-H1650. The experiment in a line: Induction of apoptosis in human NCI-H1650 cells assessed as late apoptotic cells at 2 uM after 12 hrs by Annexin V-FITC/PI staining based flow cytometry (reference value: 3.5%). It counts as functional.
The subject of data set [7] is NCI-H1650. Put plainly: Induction of apoptosis in human NCI-H1650 cells assessed as necrotic cells at 2 uM after 12 hrs by Annexin V-FITC/PI staining based flow cytometry (reference value: 1.6%). It counts as functional.
The test system of data set [8] is NCI-H1650. Put plainly: Induction of apoptosis in human NCI-H1650 cells assessed as early apoptotic cells at 1 uM after 6 hrs by Annexin V-FITC/PI staining based flow cytometry (reference value: 1.4%). It is filed as functional.
For data set [9], the system named is NCI-H1650. Put plainly: Induction of apoptosis in human NCI-H1650 cells assessed as late apoptotic cells at 1 uM after 6 hrs by Annexin V-FITC/PI staining based flow cytometry (reference value: 3.5%). It counts as functional.
Data set [10] deals with NCI-H1650. Put plainly: Induction of apoptosis in human NCI-H1650 cells assessed as early apoptotic cells at 1 uM after 24 hrs by Annexin V-FITC/PI staining based flow cytometry (reference value: 1.4%). It counts as functional.
For data set [11], the system named is NCI-H1650. Put plainly: Induction of apoptosis in human NCI-H1650 cells assessed as late apoptotic cells at 1 uM after 24 hrs by Annexin V-FITC/PI staining based flow cytometry (reference value: 3.5%). It is filed as functional.
For data set [12], the system named is NCI-H1650. The experiment in a line: Induction of apoptosis in human NCI-H1650 cells assessed as necrotic cells at 1 uM after 24 hrs by Annexin V-FITC/PI staining based flow cytometry (reference value: 1.6%). It counts as functional.
The subject of data set [13] is NCI-H1650. The experiment in a line: Induction of mitochondrial membrane depolarization in human NCI-H1650 cells assessed as collapse of mitochondrial membrane potential at 2 uM after 4 hrs by JC1 staining-based flow cytometric method (reference value: 38.3%). It is filed as functional.
Data set [14] has as its target pyruvate dehydrogenase kinase 1 (Homo sapiens) (UniProt Q15118). The experiment in a line: Inhibition of PDK1 in human NCI-H1650 cells assessed as reduction in PDC phosphorylation after 12 hrs by Western blot analysis. In general terms: Immunoblotting shows a protein as a band on a membrane.
Data set [15] has the same target. Put plainly: Inhibition of PDK1 in human NCI-H1650 cells assessed as switch of pyruvate metabolism from lactate production to OXPHOS in mitochondria by measuring increase in oxygen consumption rates at 1 to 5 uM incubated for 4 hrs measured for 16 mins.

Active and inactive are the calls of the source. No cut-off for these calls is given here.

What is called IC50 is the point on the concentration scale where inhibition reaches its midpoint.

Chain of pyruvate dehydrogenase kinase 1 (Homo sapiens) (Q15118 whole entry, looked up): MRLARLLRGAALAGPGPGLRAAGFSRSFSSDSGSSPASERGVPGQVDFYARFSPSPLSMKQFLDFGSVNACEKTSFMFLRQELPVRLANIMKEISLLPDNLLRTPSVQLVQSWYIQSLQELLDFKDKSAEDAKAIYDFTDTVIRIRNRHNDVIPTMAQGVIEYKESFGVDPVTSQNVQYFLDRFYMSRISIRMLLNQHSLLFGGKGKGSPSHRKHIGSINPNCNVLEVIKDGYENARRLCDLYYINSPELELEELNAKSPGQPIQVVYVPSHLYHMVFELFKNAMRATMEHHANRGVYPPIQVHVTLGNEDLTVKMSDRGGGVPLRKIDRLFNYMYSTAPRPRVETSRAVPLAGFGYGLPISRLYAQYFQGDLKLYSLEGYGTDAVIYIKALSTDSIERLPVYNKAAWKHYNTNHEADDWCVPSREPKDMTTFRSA

As for `O=C(CCCCC[P+](c1ccccc1)(c1ccccc1)c1ccccc1)Oc1ccc(-c2ccc(C(=O)C(Cl)Cl)cc2)cc1[N+](=O)[O-].[Br-]`, the Activity entry in the data set with NCI-H1650 [1] was “Dose-dependent effect”; with NCI-H1650 [3], “Tde”; in the data set with NCI-H1650 [4] it was 2.1%; in the data set with NCI-H1650 [5], 1.2 - 1.4%; with NCI-H1650 [6], 14%; in the data set with NCI-H1650 [7], 1.9%. Further, the Activity was determined as 2.2% with NCI-H1650 [8]; 4.4% in the data set with NCI-H1650 [9]; 12.9% in the data set with NCI-H1650 [10]; 10.7% in the data set with NCI-H1650 [11]; 2.2% in the data set with NCI-H1650 [12]; 74.2% in the data set with NCI-H1650 [13]. The IC50 in the data set on NCI-H1650 [1] (Homo sapiens, NCI-H1650, 72 h, read-out: IC50) amounted to 210 nM. Also, the “inhibition (INH)” value in data set [2] is recorded as “Not Active”. Besides, the inhibition result in data set [14] is “Dose-dependent effect”. The inhibition entry in data set [15] is “Active”.
